Results published in ChEMBL document CHEMBL2093137, “WHO-TDR NTD Screening”.
≈ marks a conversion by molar mass, not a printed value.

Tests used:
Onchocerca ochengi = experiment: WHO-TDR: Onchocerciasis; format: functional; parameters: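 at 12.5 µM on microfilariae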
Procedure, shortened: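 A diverse library of 10,000 compounds from Life Chemicals, filtered for drug-likeness and reactive groups, was screened against whole microfilariae of Onchocerca ochengi or Onchocerca lienalis. These animal pathogens served as stand-ins for the human parasite. Activity is given as percent inhibition and as IC50.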

[1] = WHO-TDR: Cytotoxicity; format: toxicity, cell-based; conditions: human, MRC5 cells
Brugia malayi = experiment: WHO-TDR: Lymphatic Filariasis; format: functional; parameters: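 tested at 10 µM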
Procedure, shortened: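 A diverse library of 10,000 compounds from Life Chemicals was screened against Brugia malayi microfilariae in a whole-organism assay. The library had been filtered for drug-likeness and reactive groups. Activity is given as percent inhibition and as IC50.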

Leishmania infantum = experiment: WHO-TDR: Leishmaniasis; format: functional, organism-based, Mus musculus; conditions: Macrophage
Procedure, shortened: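 IC50 values describe antiparasitic potency in this whole-organism screen. Leishmania infantum MHOM/MA(BE)/67 amastigotes were tested inside murine peritoneal macrophages against a 10,000-compound diverse Life Chemicals library. A reference drug served as positive control.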

Schistosoma mansoni = experiment: WHO-TDR: Schistosomiasis; format: functional; parameters: concentration or dose not given beside the values
Procedure, shortened: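 A diverse library of 10,000 compounds from Life Chemicals, filtered for drug-likeness and reactive groups, was screened against whole larval and/or adult Schistosoma mansoni worms of the Puerto Rican strain. Previously published standard procedures were followed, with a reference drug as positive control. Activity is given as percent inhibition and as IC50.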

Plasmodium falciparum K1 = experiment: WHO-TDR: Malaria; format: functional, organism-based, Homo sapiens; conditions: Erythrocyte
Procedure, shortened: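 Life Chemicals supplied the diverse library of 10,000 compounds, which had been filtered for drug-likeness and reactive groups. Each was screened against the K1 strain of Plasmodium falciparum at its intra-erythrocytic stage in human red blood cells, using previously published standard procedures and a reference drug as positive control. The table reports IC50 for antiplasmodial potency.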

Trypanosoma cruzi = experiment: WHO-TDR: Chagas disease; format: functional, organism-based, Homo sapiens; conditions: MRC5
Procedure, shortened: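 Intracellular amastigotes of the Trypanosoma cruzi Tulahuen CL2 beta-galactosidase strain, grown in MRC-5SV2 human lung fibroblast host cells, were tested in a whole-organism screen. The compounds came from a 10,000-member diverse Life Chemicals library that had been filtered for drug-likeness and reactive groups. Previously published standard procedures were followed, with a reference drug as positive control, and potency is reported as IC50.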

[2] = system: Trypanosoma brucei brucei; experiment: WHO-TDR: Human African Trypanosomiasis (HAT); format: functional, organism-based; conditions: Squib-427
Procedure, shortened: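 Following previously published standard procedures, with reference drugs as positive controls, a whole-organism assay was run against bloodstream-form Trypanosoma brucei, Squib 427 strain. The compounds, 10,000 in all, came from a diverse Life Chemicals library filtered for drug-likeness and reactive groups. Reported values are IC50 for antiparasitic potency.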

In the case of Cc1cccc(Nc2ccc(NCCNS(=O)(=O)c3ccc(F)cc3)nn2)n1, the “% Inhibition” value (Onchocerca ochengi) was 100%, the IC50 [1] was over 12.1 µg/mL and the “% Inhibition” value (Brugia malayi) was 50%. For the same compound, the IC50 (Leishmania infantum) was over 12.1 µg/mL, the “% Inhibition” value (Schistosoma mansoni) was 0% and the IC50 (Plasmodium falciparum K1) was 0.582 µg/mL (≈ 1.45 µM). It also gave an IC50 (Trypanosoma cruzi) of over 12.1 µg/mL and an IC50 [2] of 4.06 µg/mL (≈ 10.1 µM).
With Cc1cc(C)c(S(=O)(=O)NCCNc2ccc(Nc3cccc(C)n3)nn2)c(C)c1 the “% Inhibition” value (Onchocerca ochengi) was 100%, the IC50 [1] was 6.74 µg/mL (≈ 15.8 µM) and the “% Inhibition” value (Brugia malayi) was 0%. For the same compound, the IC50 (Leishmania infantum) was 5.4 µg/mL (≈ 12.7 µM), the “% Inhibition” value (Schistosoma mansoni) was 33.3% and the IC50 (Plasmodium falciparum K1) was 2.41 µg/mL (≈ 5.65 µM). It also gave an IC50 (Trypanosoma cruzi) of 4.46 µg/mL (≈ 10.5 µM) and an IC50 [2] of 4.14 µg/mL (≈ 9.71 µM).
With COc1ccc(C)cc1S(=O)(=O)NCCNc1ccc(Nc2cccc(C)n2)nn1 the “% Inhibition” value (Onchocerca ochengi) was 100%, the IC50 [1] was over 12.9 µg/mL and the “% Inhibition” value (Brugia malayi) was 0%. For the same compound, the IC50 (Leishmania infantum) was over 12.9 µg/mL, the “% Inhibition” value (Schistosoma mansoni) was 0% and the IC50 (Plasmodium falciparum K1) was 3.4 µg/mL (≈ 7.95 µM). It also gave an IC50 (Trypanosoma cruzi) of over 12.9 µg/mL and an IC50 [2] of 5.42 µg/mL (≈ 12.7 µM).
For O=C(NCCNc1ccc(Nc2ccccn2)nn1)c1ccc(F)cc1, the “% Inhibition” value (Onchocerca ochengi) was 100%, the IC50 [1] was over 10.6 µg/mL and the “% Inhibition” value (Brugia malayi) was 0%. The IC50 (Leishmania infantum) was over 10.6 µg/mL, the “% Inhibition” value (Schistosoma mansoni) was 0% and the IC50 (Plasmodium falciparum K1) was 4.32 µg/mL (≈ 12.3 µM). The IC50 (Trypanosoma cruzi) was over 10.6 µg/mL and the IC50 [2] was over 10.6 µg/mL.
With O=C(NCCNc1ccc(Nc2ccccn2)nn1)c1cccc(C(F)(F)F)c1 the “% Inhibition” value (Onchocerca ochengi) was 100%, the IC50 [1] was 10.1 µg/mL (≈ 25 µM) and the “% Inhibition” value (Brugia malayi) was 50%. For the same compound, the IC50 (Leishmania infantum) was over 12.1 µg/mL, the “% Inhibition” value (Schistosoma mansoni) was 0% and the IC50 (Plasmodium falciparum K1) was 5.09 µg/mL (≈ 12.6 µM). For the same compound, the IC50 (Trypanosoma cruzi) was over 12.1 µg/mL and the IC50 [2] was 6.4 µg/mL (≈ 15.9 µM).
In the case of O=C(NCCNc1ccc(Nc2ccccn2)nn1)c1ccc(C(F)(F)F)cc1, the “% Inhibition” value (Onchocerca ochengi) was 100%, the IC50 [1] was 7.71 µg/mL (≈ 19.2 µM) and the “% Inhibition” value (Brugia malayi) was 50%. For the same compound, the IC50 (Leishmania infantum) was over 12.1 µg/mL, the “% Inhibition” value (Schistosoma mansoni) was 0% and the IC50 (Plasmodium falciparum K1) was 7.28 µg/mL (≈ 18.1 µM). The IC50 (Trypanosoma cruzi) was over 12.1 µg/mL and the IC50 [2] was 11 µg/mL (≈ 27.5 µM).
For O=C(NCCNc1ccc(Nc2ccccn2)nn1)Nc1ccc(F)cc1, the “% Inhibition” value (Onchocerca ochengi) was 100%, the IC50 [1] was over 11 µg/mL and the “% Inhibition” value (Brugia malayi) was 0%. For the same compound, the IC50 (Leishmania infantum) was over 11 µg/mL, the “% Inhibition” value (Schistosoma mansoni) was 0% and the IC50 (Plasmodium falciparum K1) was over 11 µg/mL. The IC50 (Trypanosoma cruzi) was over 11 µg/mL and the IC50 [2] was 3.66 µg/mL (≈ 9.95 µM).
For Cc1cc(C)cc(NC(=O)NCCNc2ccc(Nc3ccccn3)nn2)c1, the “% Inhibition” value (Onchocerca ochengi) was 100%, the IC50 [1] was over 11.3 µg/mL and the “% Inhibition” value (Brugia malayi) was 0%. For the same compound, the IC50 (Leishmania infantum) was 0.367 µg/mL (≈ 0.972 µM), the “% Inhibition” value (Schistosoma mansoni) was 0% and the IC50 (Plasmodium falciparum K1) was over 11.3 µg/mL. It also gave an IC50 (Trypanosoma cruzi) of over 11.3 µg/mL and an IC50 [2] of over 11.3 µg/mL.
With O=C(c1ccccc1)N1CCN(c2ccc(Nc3ccccn3)nn2)CC1 the “% Inhibition” value (Onchocerca ochengi) was 0%, the IC50 [1] was over 10.8 µg/mL and the “% Inhibition” value (Brugia malayi) was 0%. For the same compound, the IC50 (Leishmania infantum) was 0.35 µg/mL (≈ 0.971 µM), the “% Inhibition” value (Schistosoma mansoni) was 0% and the IC50 (Plasmodium falciparum K1) was over 10.8 µg/mL. The IC50 (Trypanosoma cruzi) was over 10.8 µg/mL and the IC50 [2] was over 10.8 µg/mL.
In the case of O=C(Nc1ccccc1)N1CCN(c2ccc(Nc3ccccn3)nn2)CC1, the “% Inhibition” value (Onchocerca ochengi) was 100%, the IC50 [1] was 11.3 µg/mL (≈ 30 µM) and the “% Inhibition” value (Brugia malayi) was 0%. The IC50 (Leishmania infantum) was over 11.3 µg/mL, the “% Inhibition” value (Schistosoma mansoni) was 0% and the IC50 (Plasmodium falciparum K1) was over 11.3 µg/mL. It also gave an IC50 (Trypanosoma cruzi) of over 11.3 µg/mL and an IC50 [2] of over 11.3 µg/mL.
With COc1ccc(S(=O)(=O)N2CCN(c3ccc(Nc4ccccn4)nn3)CC2)cc1 the “% Inhibition” value (Onchocerca ochengi) was 0%, the IC50 [1] was over 12.8 µg/mL and the “% Inhibition” value (Brugia malayi) was 0%. For the same compound, the IC50 (Leishmania infantum) was 0.414 µg/mL (≈ 0.971 µM), the “% Inhibition” value (Schistosoma mansoni) was 16.7% and the IC50 (Plasmodium falciparum K1) was over 12.8 µg/mL. For the same compound, the IC50 (Trypanosoma cruzi) was over 12.8 µg/mL and the IC50 [2] was over 12.8 µg/mL.
With CCc1ccc(S(=O)(=O)N2CCN(c3ccc(Nc4ccccn4)nn3)CC2)cc1 the “% Inhibition” value (Onchocerca ochengi) was 0%, the IC50 [1] was over 12.7 µg/mL and the “% Inhibition” value (Brugia malayi) was 0%. The IC50 (Leishmania infantum) was 0.412 µg/mL (≈ 0.97 µM), the “% Inhibition” value (Schistosoma mansoni) was 0% and the IC50 (Plasmodium falciparum K1) was 2.8 µg/mL (≈ 6.6 µM). For the same compound, the IC50 (Trypanosoma cruzi) was over 12.7 µg/mL and the IC50 [2] was over 12.7 µg/mL.
For O=C(c1ccc(Cl)cc1Cl)N1CCN(c2ccc(Nc3cccnc3)nn2)CC1, the “% Inhibition” value (Onchocerca ochengi) was 100%, the IC50 [1] was over 12.9 µg/mL and the “% Inhibition” value (Brugia malayi) was 0%. For the same compound, the IC50 (Leishmania infantum) was over 12.9 µg/mL, the “% Inhibition” value (Schistosoma mansoni) was 0% and the IC50 (Plasmodium falciparum K1) was 7.24 µg/mL (≈ 16.9 µM). It also gave an IC50 (Trypanosoma cruzi) of 3.7 µg/mL (≈ 8.63 µM) and an IC50 [2] of over 12.9 µg/mL.
With O=C(c1ccc(C(F)(F)F)cc1)N1CCN(c2ccc(Nc3cccnc3)nn2)CC1 the “% Inhibition” value (Onchocerca ochengi) was 100%, the IC50 [1] was 7.94 µg/mL (≈ 18.5 µM) and the “% Inhibition” value (Brugia malayi) was 25%. For the same compound, the IC50 (Leishmania infantum) was over 12.9 µg/mL, the “% Inhibition” value (Schistosoma mansoni) was 0% and the IC50 (Plasmodium falciparum K1) was over 12.9 µg/mL. It also gave an IC50 (Trypanosoma cruzi) of 3.43 µg/mL (≈ 8.02 µM) and an IC50 [2] of over 12.9 µg/mL.
With Cc1ccc(NC(=O)N2CCN(c3ccc(Nc4cccnc4)nn3)CC2)cc1C the “% Inhibition” value (Onchocerca ochengi) was 100%, the IC50 [1] was over 12.1 µg/mL and the “% Inhibition” value (Brugia malayi) was 0%. For the same compound, the IC50 (Leishmania infantum) was over 12.1 µg/mL, the “% Inhibition” value (Schistosoma mansoni) was 0% and the IC50 (Plasmodium falciparum K1) was over 12.1 µg/mL. The IC50 (Trypanosoma cruzi) was over 12.1 µg/mL and the IC50 [2] was over 12.1 µg/mL.
